Peptide text beside a SMILES is read from it.
Legend:
[1] = biological target: Somatostatin receptor type 2 (Homo sapiens, UniProt P30874); experiment: Displacement of [125I-Tyr11]-SS14 from human SSTR2 expressed in HEK293-A cells incubated for 30 mins by gamma counting based competition radioligand binding assay; format: cell-based
Outline: (§1)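 Competition binding on HEK293A cells overexpressing the given human SSTR subtype, seeded overnight. Binding buffer: 50 mM Tris-HCl pH 7.4, 5 mM MgCl2, 1 mM CaCl, 0.5% BSA, protease inhibitors. 100000 cpm [125I-Tyr11]-SS14 (chloramine-T iodinated, HPLC-purified) with varying competitor, 30 min at 37 °C. Cells washed four times in cold buffer, lysed in 1 N NaOH, gamma counted. Mean ± SD, three experiments in duplicate.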

Urotensin-2 receptor [2] = biological target: T1, Urotensin-2 receptor (Homo sapiens, UniProt Q9UKP6); experiment: Displacement of [125I-Tyr9]-U-II from human U-IIR expressed in HEK293-A cells incubated for 30 mins by gamma counting based competition radioligand binding assay; format: cell-based
T1 sequence (Q9UKP6 whole entry): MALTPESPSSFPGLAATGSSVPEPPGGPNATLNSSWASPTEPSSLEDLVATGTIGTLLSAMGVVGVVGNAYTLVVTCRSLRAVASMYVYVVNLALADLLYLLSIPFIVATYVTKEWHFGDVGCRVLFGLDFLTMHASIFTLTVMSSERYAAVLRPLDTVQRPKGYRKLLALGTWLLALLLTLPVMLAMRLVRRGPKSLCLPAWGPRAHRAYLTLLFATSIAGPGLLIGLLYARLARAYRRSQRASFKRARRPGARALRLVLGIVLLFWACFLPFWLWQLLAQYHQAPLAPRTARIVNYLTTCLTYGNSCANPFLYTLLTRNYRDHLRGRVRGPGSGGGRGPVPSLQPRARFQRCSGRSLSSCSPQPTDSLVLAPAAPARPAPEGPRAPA

[3] = biological target: Somatostatin receptor type 3 (Homo sapiens, UniProt P32745); experiment: Displacement of [125I-Tyr11]-SS14 from human SSTR3 expressed in HEK293-A cells incubated for 30 mins by gamma counting based competition radioligand binding assay; format: cell-based; outline: as §1
[4] = biological target: Somatostatin receptor type 5 (Homo sapiens, UniProt P35346); experiment: Displacement of [125I-Tyr11]-SS14 from human SSTR5 expressed in HEK293-A cells incubated for 30 mins by gamma counting based competition radioligand binding assay; format: cell-based; outline: as §1
[5] = Half life in 25% human serum by RP-HPLC analysis; format: ADME, cell-free
Outline: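 Peptide at 50 μg/mL final in RPMI with 25% (v/v) human serum, pre-equilibrated at 37 °C. Samples taken at set times into 6% TCA, iced 15 min, spun at 18000g. Supernatant run on C18 RP-HPLC, 25–80% acetonitrile gradient over 15 min at 30 °C, absorbance at 214 and 280 nm.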

[6] = biological target: Somatostatin receptor type 1 (Homo sapiens, UniProt P30872); experiment: Displacement of [125I-Tyr11]-SS14 from human SSTR1 expressed in HEK293-A cells incubated for 30 mins by gamma counting based competition radioligand binding assay; format: cell-based; outline: as §1
Urotensin-2 receptor [7] = biological target: T1, Urotensin-2 receptor; experiment: Agonist activity at human U-IIR expressed in HEK293-A cells by Fluo4-AM dye based intracellular calcium mobilization assay; format: functional, cell-based
[8] = biological target: T2, Urotensin-2 receptor (Homo sapiens) (UniProt Q9UKP6); experiment: Agonist activity at human U-IIR expressed in HEK293-A cells at 500 nM by Fluo4-AM dye based intracellular calcium mobilization assay relative to control; format: functional, cell-based; conditions: filed as agonist
T2 sequence (whole entry): T1 sequence (Q9UKP6 whole entry)

[9] = biological target: T2, Urotensin-2 receptor (Homo sapiens); experiment: Agonist activity at human U-IIR expressed in HEK293-A cells at 500 nM by Fluo4-AM dye based intracellular calcium mobilization assay relative to control; conditions: filed as agonist, dose nM 500

Somatostatin receptor type 1, sequence (P30872 whole entry): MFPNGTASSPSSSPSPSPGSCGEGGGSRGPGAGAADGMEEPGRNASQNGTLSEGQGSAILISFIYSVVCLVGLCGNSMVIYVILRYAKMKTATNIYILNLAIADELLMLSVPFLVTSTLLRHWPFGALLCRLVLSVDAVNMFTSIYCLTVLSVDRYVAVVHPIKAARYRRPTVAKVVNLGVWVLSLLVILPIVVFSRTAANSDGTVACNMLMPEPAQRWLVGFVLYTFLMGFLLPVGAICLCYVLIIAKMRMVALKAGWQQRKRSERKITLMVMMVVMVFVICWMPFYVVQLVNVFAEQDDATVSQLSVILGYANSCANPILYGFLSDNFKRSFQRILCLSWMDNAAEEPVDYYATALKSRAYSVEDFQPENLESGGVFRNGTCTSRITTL
Somatostatin receptor type 3, sequence (P32745 whole entry): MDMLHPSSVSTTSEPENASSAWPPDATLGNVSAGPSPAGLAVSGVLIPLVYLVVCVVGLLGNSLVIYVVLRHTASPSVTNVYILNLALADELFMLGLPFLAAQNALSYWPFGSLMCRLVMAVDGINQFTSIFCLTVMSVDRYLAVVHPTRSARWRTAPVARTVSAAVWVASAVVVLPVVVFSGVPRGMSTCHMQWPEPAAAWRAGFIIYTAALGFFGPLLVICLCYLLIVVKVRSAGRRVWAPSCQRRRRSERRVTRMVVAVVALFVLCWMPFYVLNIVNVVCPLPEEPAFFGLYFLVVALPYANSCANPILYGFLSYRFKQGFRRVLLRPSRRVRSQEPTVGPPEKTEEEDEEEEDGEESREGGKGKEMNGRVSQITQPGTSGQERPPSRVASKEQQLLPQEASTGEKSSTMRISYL
Somatostatin receptor type 2, sequence (P30874 whole entry): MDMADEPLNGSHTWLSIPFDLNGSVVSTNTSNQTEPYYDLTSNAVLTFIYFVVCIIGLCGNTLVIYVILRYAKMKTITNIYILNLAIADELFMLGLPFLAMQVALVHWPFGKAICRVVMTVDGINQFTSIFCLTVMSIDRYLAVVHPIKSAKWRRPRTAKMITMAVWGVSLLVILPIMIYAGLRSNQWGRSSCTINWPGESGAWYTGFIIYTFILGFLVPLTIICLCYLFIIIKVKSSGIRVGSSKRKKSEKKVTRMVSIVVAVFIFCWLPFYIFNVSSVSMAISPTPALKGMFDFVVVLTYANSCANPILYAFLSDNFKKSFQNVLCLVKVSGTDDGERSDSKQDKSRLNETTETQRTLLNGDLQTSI
Somatostatin receptor type 5, sequence (P35346 whole entry): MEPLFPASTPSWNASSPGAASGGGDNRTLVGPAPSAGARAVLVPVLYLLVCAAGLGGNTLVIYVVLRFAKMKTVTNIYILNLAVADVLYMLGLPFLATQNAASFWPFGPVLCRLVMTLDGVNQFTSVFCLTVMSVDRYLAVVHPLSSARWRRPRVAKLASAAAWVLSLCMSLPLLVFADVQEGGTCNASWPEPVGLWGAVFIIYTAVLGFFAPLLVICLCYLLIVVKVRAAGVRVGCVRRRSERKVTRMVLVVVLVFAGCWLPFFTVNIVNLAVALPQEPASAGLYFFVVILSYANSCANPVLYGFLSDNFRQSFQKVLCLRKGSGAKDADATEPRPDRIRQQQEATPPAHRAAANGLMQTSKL

Row | %max [8] [%] | %max [9] [%] | SMILES | IC50 [1] [µM] | IC50 (Urotensin-2 receptor [2]) [µM] | IC50 [3] [µM] | IC50 [4] [µM] | half-life [5] [h] | IC50 [6] [µM] | EC50 (Urotensin-2 receptor [7]) [µM]
1 | – | – | CC(C)[C@H](NC(=O)[C@@H]1CSSC[C@H](NC(=O)[C@H](CC(=O)O)NC(=O)[C@@H]2CCCN2C(=O)[C@@H](NC(=O)[C@@H](N)CCC(=O)O)[C@@H](C)O)C(=O)N[C@@H](Cc2ccccc2)C(=O)N[C@@H](Cc2c[nH]c3ccccc23)C(=O)N[C@@H](CCCCN)C(=O)N[C@@H](Cc2ccc(O)cc2)C(=O)N1)C(N)=O | 2.98 | 0.002 | 8.64 | 7.6 | 3.48 | 10.5 | 0.00146
2 | – | – | CC[C@H](NC(=O)[C@H](Cc1ccc(O)c([N+](=O)[O-])c1)NC(=O)[C@H](CCCCN)NC(=O)[C@H](Cc1c[nH]c2ccccc12)NC(=O)[C@H](Cc1c[nH]c2ccccc12)NC(=O)[C@H](N)CC(N)=O)C(N)=O | 37.5 | 0.6 | 6.07 | 28.4 | 22 | 6.72 | 0.00475
3 | 57 | 57 | CC(=O)N[C@@H](Cc1ccccc1)C(=O)N[C@@H](Cc1c[nH]c2ccccc12)C(=O)N[C@@H](CCCCN)C(=O)N[C@@H](Cc1ccc(O)cc1)C(N)=O (Ac-FWKY-NH2) | – | – | – | – | – | – | –

Reference: ChEMBL document CHEMBL4715795, “Urolinin: The First Linear Peptidic Urotensin-II Receptor Agonist” (J Med Chem, 2016)
